Laboratory results reported in article PMC7047575 (The AAPS journal, 2018).
Structures can show the parent of a compound that is named as a salt.

Experiments:
[1] = tested on: nAChRs; details: cited from earlier work
[2] = biological target: hERG channels (Homo sapiens, UniProt Q12809); experiment: [3H]Dofetilide binding to hERG channels on HEK-293 cell membranes
[3] = biological target: DAT (Rattus norvegicus, UniProt P23977); experiment: Synaptosomal [3H]DA uptake, rat striatal synaptosomes; type: biochemical
Sequence of DAT (P23977 whole entry): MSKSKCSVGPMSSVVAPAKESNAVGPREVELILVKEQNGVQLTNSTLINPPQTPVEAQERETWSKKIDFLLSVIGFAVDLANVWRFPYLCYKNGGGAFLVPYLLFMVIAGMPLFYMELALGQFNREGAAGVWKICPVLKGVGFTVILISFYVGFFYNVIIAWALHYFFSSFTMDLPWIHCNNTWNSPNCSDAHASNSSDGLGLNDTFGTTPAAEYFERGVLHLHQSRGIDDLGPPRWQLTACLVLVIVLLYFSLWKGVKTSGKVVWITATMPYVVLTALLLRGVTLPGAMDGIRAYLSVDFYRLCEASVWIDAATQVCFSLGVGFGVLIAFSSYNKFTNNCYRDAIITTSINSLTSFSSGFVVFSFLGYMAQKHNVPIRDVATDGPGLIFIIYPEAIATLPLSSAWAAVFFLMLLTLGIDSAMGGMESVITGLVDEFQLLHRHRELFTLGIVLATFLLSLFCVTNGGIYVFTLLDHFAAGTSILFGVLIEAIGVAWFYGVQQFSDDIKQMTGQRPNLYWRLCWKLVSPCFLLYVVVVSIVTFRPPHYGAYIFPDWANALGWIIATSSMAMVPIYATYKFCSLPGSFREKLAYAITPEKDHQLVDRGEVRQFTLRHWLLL

[4] = tested on: METH-sensitized locomotor activity; experiment: METH-induced hyperactivity in METH-sensitized rats, GZ-11610 s.c.; type: in vivo, rat; details: 1-30 mg/kg, 15 min before METH 1 mg/kg s.c., vs vehicle
[5] = biological target: α4β2 nAChRs (Rattus norvegicus, UniProt P09483+P12390); experiment: [3H]NIC binding to rat brain membranes; details: 0.1 nM - 0.1 mM
Sequence of α4β2 nAChRs (P09483 31-630): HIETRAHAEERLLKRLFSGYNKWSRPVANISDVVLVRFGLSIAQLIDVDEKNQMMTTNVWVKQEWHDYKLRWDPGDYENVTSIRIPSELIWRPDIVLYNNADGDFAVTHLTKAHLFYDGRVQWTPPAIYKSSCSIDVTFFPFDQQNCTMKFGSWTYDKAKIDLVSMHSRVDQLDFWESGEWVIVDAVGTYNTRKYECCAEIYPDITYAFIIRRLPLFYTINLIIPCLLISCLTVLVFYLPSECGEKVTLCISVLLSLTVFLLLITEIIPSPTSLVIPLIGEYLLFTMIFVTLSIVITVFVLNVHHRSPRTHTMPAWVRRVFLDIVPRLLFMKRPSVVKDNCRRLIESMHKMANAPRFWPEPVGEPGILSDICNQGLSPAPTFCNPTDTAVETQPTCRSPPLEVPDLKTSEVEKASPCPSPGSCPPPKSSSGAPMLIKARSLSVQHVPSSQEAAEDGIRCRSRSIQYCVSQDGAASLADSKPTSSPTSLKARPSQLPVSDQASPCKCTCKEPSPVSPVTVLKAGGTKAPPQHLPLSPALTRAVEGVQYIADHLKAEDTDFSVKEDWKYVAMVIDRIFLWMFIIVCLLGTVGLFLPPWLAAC
Sequence of α4β2 nAChRs (P12390 25-500): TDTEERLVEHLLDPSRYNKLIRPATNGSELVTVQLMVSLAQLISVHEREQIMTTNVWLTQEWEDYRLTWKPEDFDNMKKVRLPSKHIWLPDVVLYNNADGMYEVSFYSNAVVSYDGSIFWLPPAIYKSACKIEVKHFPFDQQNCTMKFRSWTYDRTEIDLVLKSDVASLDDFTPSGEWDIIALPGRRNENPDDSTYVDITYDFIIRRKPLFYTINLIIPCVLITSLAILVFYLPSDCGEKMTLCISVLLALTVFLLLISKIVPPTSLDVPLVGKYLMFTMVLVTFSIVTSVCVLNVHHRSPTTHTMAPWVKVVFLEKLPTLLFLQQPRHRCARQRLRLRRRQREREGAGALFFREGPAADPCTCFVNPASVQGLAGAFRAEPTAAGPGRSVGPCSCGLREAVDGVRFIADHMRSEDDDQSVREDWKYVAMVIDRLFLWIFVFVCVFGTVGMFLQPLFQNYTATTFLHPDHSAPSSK

[6] = tested on: METH-sensitized locomotor activity; experiment: METH-induced hyperactivity in METH-sensitized rats, GZ-11610 oral; type: in vivo, rat; details: 5.6-300 mg/kg
[7] = biological target: α7 nAChRs (Rattus norvegicus, UniProt Q05941); experiment: [3H]MLA binding to rat brain membranes; details: 0.1 nM - 0.1 mM
Sequence of α7 nAChRs (Q05941 23-502): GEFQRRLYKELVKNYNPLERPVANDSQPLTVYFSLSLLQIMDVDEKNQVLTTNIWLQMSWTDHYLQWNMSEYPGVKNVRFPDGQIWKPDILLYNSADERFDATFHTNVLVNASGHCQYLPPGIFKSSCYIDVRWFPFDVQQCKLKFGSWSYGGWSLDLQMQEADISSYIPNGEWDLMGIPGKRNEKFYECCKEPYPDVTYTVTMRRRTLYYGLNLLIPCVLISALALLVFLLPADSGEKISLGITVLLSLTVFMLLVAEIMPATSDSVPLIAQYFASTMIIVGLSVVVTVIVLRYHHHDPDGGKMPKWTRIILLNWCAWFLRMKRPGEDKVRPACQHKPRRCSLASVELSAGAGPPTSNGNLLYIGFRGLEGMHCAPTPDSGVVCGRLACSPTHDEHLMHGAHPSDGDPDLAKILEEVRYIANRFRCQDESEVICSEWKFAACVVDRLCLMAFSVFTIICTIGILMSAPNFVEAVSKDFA
Procedure, shortened: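 Membranes from rat whole brain minus cortex and cerebellum, washed by repeated 31,000 g spins, with a 10 min 37°C incubation. Binding used 100–140 μg protein, test compound at 7–9 concentrations (0.1 nM–0.1 mM), and [3H]MLA added at 3 nM, in HEPES saline buffer pH 7.5, for 60 min at room temperature. Nonspecific binding was defined with 10 μM nicotine. Read-out by PEI-GF/B filtration and scintillation; n=3.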

[8] = biological target: VMAT2 (Rattus norvegicus, UniProt Q01827); experiment: Vesicular [3H]DA uptake, rat striatal synaptic vesicles; type: biochemical
Sequence of VMAT2 (Q01827 whole entry): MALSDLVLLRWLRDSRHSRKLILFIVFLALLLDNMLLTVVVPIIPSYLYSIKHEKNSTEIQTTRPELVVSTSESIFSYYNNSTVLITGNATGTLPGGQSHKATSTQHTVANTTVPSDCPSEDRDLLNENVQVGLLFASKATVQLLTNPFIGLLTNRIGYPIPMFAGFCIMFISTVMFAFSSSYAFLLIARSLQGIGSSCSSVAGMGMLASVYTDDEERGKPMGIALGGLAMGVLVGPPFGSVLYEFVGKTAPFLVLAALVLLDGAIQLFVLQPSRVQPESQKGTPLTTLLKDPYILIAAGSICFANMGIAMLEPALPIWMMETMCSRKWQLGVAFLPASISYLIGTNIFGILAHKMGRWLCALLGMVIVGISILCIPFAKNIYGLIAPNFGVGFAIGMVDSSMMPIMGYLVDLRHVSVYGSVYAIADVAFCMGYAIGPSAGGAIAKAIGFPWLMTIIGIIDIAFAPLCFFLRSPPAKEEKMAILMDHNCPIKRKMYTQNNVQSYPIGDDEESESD

[9] = biological target: SERT (Rattus norvegicus, UniProt P31652); experiment: Synaptosomal [3H]5-HT uptake, rat striatal synaptosomes; type: biochemical
Sequence of SERT (P31652 whole entry): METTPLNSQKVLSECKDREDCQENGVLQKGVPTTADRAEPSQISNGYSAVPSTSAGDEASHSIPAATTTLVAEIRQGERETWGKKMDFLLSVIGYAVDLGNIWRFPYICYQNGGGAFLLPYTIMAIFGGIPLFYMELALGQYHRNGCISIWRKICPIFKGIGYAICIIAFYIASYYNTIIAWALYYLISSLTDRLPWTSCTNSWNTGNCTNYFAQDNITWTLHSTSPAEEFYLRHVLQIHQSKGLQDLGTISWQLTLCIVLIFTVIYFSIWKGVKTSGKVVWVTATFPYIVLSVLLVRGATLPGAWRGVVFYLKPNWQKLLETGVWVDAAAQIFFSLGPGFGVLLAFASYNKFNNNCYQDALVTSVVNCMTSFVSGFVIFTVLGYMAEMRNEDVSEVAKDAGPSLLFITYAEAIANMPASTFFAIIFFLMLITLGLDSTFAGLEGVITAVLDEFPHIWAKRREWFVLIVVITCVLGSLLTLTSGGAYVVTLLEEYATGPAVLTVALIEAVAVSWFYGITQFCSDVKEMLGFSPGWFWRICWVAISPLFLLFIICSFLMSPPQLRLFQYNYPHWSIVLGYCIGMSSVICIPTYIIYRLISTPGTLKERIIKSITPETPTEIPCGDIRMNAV

[10] = tested on: locomotor activity; experiment: Locomotor sensitization to repeated METH administration; type: in vivo, rat
Procedure, shortened: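 Rats randomly assigned to METH or saline groups. Day 0: 60 min chamber habituation without injection. Distance traveled on Days 1 and 10 compared with saline controls and with Day 1.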

[11] = cited from earlier work
[12] = tested on: cells co-expressing VMAT2 and DAT; details: dissociated cells co-expressing VMAT2 and DAT; cited from earlier work

Sequence of hERG channels (Q12809 whole entry): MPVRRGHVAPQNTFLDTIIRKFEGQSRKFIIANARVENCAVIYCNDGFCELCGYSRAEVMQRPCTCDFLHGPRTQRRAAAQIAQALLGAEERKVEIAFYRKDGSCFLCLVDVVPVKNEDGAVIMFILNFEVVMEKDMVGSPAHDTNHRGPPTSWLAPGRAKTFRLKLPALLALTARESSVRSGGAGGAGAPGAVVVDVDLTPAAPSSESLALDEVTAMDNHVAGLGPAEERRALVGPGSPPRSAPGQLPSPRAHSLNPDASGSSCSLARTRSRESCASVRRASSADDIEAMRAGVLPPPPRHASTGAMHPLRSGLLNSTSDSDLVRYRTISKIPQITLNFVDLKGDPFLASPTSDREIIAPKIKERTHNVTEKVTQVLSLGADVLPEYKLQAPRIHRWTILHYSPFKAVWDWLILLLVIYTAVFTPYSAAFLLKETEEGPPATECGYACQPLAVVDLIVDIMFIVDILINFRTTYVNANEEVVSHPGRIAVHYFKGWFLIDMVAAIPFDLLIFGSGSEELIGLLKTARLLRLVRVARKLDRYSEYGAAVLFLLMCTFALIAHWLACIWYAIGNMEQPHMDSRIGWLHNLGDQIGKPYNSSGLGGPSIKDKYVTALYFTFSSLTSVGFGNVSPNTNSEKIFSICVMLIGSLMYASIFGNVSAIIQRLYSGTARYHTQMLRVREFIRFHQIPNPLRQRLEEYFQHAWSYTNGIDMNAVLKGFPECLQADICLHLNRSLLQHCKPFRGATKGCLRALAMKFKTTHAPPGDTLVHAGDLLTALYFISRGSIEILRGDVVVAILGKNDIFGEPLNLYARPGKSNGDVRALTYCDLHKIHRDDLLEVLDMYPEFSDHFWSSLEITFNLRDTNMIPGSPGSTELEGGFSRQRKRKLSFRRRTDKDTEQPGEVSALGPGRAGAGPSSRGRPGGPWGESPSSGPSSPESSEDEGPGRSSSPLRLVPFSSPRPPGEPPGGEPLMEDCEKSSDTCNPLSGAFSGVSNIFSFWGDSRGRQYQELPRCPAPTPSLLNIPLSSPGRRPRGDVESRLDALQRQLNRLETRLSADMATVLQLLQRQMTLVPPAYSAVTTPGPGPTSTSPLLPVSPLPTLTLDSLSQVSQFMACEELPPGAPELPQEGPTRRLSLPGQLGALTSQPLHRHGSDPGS

COc1ccc(CCC2CCCC(CCc3ccc(OC)cc3)N2C[C@@H](O)CO)cc1.Cl (stereo in doubt) [GZ-793A, R-N-(1,2-dihydroxypropyl)-2,6-cis-di-(4-methoxyphenethyl)piperidine hydrochloride]
selectivity for VMAT2 over nAChRs [1]: > 1000 fold

COc1ccc(CCCN[C@H](C)Cc2ccccc2)cc1 [GZ-11610, R-3-(4-methoxyphenyl)-N-(1-phenylpropan-2-yl)propan-1-amine]
Ki [2]: 9.5 µM
Imax of [3H]dofetilide binding to hERG channels ([2]; HEK-293 cell membranes, 0.1 nM - 0.1 mM): > 80%
Ki [3]: 2.51 µM
Imax of [3H]DA uptake at DAT ([3]; 0.1 nM - 0.1 mM): > 95%
effect on distance traveled after METH in the METH-sensitized group [4]: dose-dependently reduced the distance traveled
Imax, inhibition of [3H]NIC binding [5]: < 20%
effect on distance traveled after METH in the METH-sensitized group ([6]; 15 min before METH 1 mg/kg s.c., vs vehicle): reduced the distance traveled
effect on locomotor activity in the saline group ([6]; one-way ANOVA): no significant GZ-11610 effects on locomotor activity
Imax, inhibition of [3H]MLA binding [7]: < 20%
maximal inhibition (Imax) of [3H]DA uptake at VMAT2 ([8]; 0.1 nM - 0.1 mM): > 95%
Ki ([8]; read-out: Ki, inhibition of [3H]DA uptake at VMAT2, rat striatal synaptic vesicles): 0.0087 µM
Imax of [3H]5-HT uptake at SERT [9]: > 95%
Ki [9]: 5.55 µM

CN[C@@H](C)Cc1ccccc1 [METH, (+)-Methamphetamine hydrochloride]
distance traveled compared to saline, Day 10 ([10]; METH 1 mg/kg s.c. once daily for 10 days): increased distance traveled (p < 0.05)
distance traveled compared to saline, Day 1 ([10]; acute METH 1 mg/kg s.c.): increased (p < 0.05) distance traveled
LogP [11]: 2.10

COc1cc2c(cc1OC)[C@H]1C[C@@H](O)[C@H](CC(C)C)CN1CC2 [dihydrotetrabenazene]
reduction of METH-evoked DA efflux [12]: 60%

CN1[C@@H](CC(=O)c2ccccc2)CCC[C@H]1C[C@H](O)c1ccccc1 [lobeline]
reduction of METH-evoked DA efflux [12]: 60%
